Experimental data: ChEMBL document CHEMBL1126796, “2-(Alkylamino)nicotinic acid and analogs. Potent angiotensin II antagonists” (J Med Chem, 1993)

Assays:
[1] = Half-life period of compound after intravenous dose of 1 mg/kg; type: ADME, organism-based; set-up: dose 1 mg/kg, route intravenous; conditions: in vivo
In short: (§1)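 Male Sprague-Dawley-derived rats. Compound was given in normal saline at 1 mL/kg, either as a slow iv bolus into the jugular vein or orally by gavage. Plasma underwent liquid-liquid extraction and reverse-phase HPLC. Terminal elimination half-life and time of observed peak concentration were taken from the profiles.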

[2] = Bioavailability after oral dose of 3 mg/kg; type: ADME, organism-based; conditions: eutheria, in vivo
In short: (§2)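 Male Sprague-Dawley-derived rats were dosed with compound in normal saline (1 mL/kg), by gavage or as a slow IV bolus into the jugular vein. Heparinized tail-vein blood was taken at 0.25-24 h, extracted liquid-liquid and assayed by reverse-phase HPLC. Cmax is the observed peak concentration and AUC is mean (SEM). F compares oral with IV AUC, corrected for dose and assuming dose proportionality.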

[3] = Bioavailability after oral dose of 1 mg/kg; type: ADME, organism-based; conditions: eutheria, in vivo; in short: as §2
Rattus norvegicus [4] = assay: % decrease in blood pressure after 24 hours at a dose of 1 mg/kg in male rats by using Furosemide-treated spontaneous hypertensive model; type: functional
In short: (§3)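 Male SHR, 20-24 weeks old, pretreated with furosemide 10 mg/kg sc at 22 and 4 h before the experiment; compound dosed orally. Arterial pressure was recorded from an indwelling femoral artery catheter with on-line blood pressure and heart rate analysis. Read-out is % fall in blood pressure at 4 h and at 24 h, ±SEM, with number of rats.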

[5] = Cmax value after oral dose of 0.1 mg//kg; type: ADME, organism-based; set-up: dose 0.1 mg//kg, route oral; conditions: in vivo; in short: as §2
[6] = Area under curve after oral dose of 3 mg/kg; type: ADME, organism-based; set-up: dose 3 mg/kg, route oral; conditions: in vivo; in short: as §2
[7] = target: T1, Type-1 angiotensin II receptor A (Rattus norvegicus, UniProt P25095); assay: Binding affinity against angiotensin II receptor from rat liver
T1 sequence (P25095 whole entry): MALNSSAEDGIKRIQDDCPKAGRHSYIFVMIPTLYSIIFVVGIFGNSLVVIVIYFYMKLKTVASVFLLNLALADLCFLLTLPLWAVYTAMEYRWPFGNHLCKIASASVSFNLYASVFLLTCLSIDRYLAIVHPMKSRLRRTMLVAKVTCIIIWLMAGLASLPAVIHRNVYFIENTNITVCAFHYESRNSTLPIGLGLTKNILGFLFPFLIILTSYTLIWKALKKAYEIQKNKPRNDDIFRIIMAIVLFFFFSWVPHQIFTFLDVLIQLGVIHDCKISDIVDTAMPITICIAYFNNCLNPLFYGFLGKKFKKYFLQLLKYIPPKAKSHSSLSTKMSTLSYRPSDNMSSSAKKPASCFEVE
In short: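 Rat liver membranes were incubated with [125I]-saralasin to measure angiotensin II type 1 receptor binding. Nonspecific binding was defined with 1 µM angiotensin.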

[8] = Tmax value after oral dose of 0.1 mg//kg; type: ADME, organism-based; conditions: in vivo; in short: as §1
[9] = Area under curve after oral dose of 0.1 mg//kg; type: ADME; in short: as §2
[10] = Bioavailability after oral dose of 0.3 mg/kg; type: ADME, organism-based; conditions: eutheria, in vivo; in short: as §2
[11] = Volume of distribution of the terminal phase (= CLp+ plasma elimination rate constant) after intravenous dose of 0.3 mg/kg; type: ADME, organism-based; set-up: dose 0.3 mg/kg, route intravenous; conditions: read-out: Vbeta
In short: (§4)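 Jugular-vein slow iv bolus (normal saline, 1 mL/kg) in male Sprague-Dawley-derived rats. Plasma was sampled via the tail vein at 0.1–24 h and measured by reverse-phase HPLC after liquid-liquid extraction. Central volume was taken as dose divided by plasma concentration at time zero. Terminal-phase volume was derived from clearance and the plasma elimination rate constant.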

Rattus norvegicus [12] = assay: % decrease in blood pressure after 4 hours in male rats at a dose of 0.01 mg/kg by using Renal artery hypertensive model; type: functional
In short: (§5)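 Male Sprague-Dawley rats (300-350 g) were made hypertensive by renal artery ligation and used on day 6 or 7 after ligation. Arterial pressure was measured from an indwelling femoral artery catheter, with blood pressure and heart rate recorded on line. Read-out is % decrease in blood pressure at 4 h, ±SEM, with number of rats.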

[13] = Volume of distribution of central compartment (= dose+ plasma concentration at time zero) after intravenous dose of 0.3 mg/kg; type: ADME, organism-based; set-up: dose 0.3 mg/kg, route intravenous; conditions: read-out: VI; in short: as §4
[14] = Cmax value after oral dose of 0.3 mg/kg; type: ADME, organism-based; set-up: dose 0.3 mg/kg, route oral; conditions: in vivo; in short: as §2
[15] = Plasma clearance after intravenous dose of 1 mg/kg; type: ADME, organism-based; set-up: dose 1 mg/kg, route intravenous; conditions: read-out: Clp
In short: (§6)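 Male Sprague-Dawley-derived rats received a slow iv bolus into the jugular vein of the compound in normal saline (1 mL/kg). Tail-vein heparinized blood was drawn from 0.1 to 24 h and assayed by reverse-phase HPLC after liquid-liquid extraction. Total plasma clearance was calculated as dose divided by AUC and reported as mean (SEM).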

[16] = Area under curve after oral dose of 0.3 mg/kg; type: ADME, organism-based; set-up: dose 0.3 mg/kg, route oral; conditions: in vivo; in short: as §2
[17] = Half-life period after oral dose of 1 mg/kg; type: ADME, organism-based; set-up: dose 1 mg/kg, route oral; conditions: in vivo; in short: as §2
[18] = Tmax value after oral dose of 1 mg/kg; type: ADME, organism-based; set-up: dose 1 mg/kg, route oral; conditions: in vivo; in short: as §1
Rattus norvegicus [19] = assay: % decrease in blood pressure after 4 hours at a dose of 1 mg/kg in male rats by using Renal artery hypertensive model; type: functional; in short: as §5
[20] = Volume of distribution of central compartment (= dose+ plasma concentration at time zero) after intravenous dose of 1 mg/kg; type: ADME, organism-based; set-up: dose 1 mg/kg, route intravenous; conditions: read-out: VI; in short: as §4
[21] = Cmax value after oral dose of 3 mg/kg; type: ADME, organism-based; set-up: dose 3 mg/kg, route oral; conditions: in vivo; in short: as §2
[22] = Half-life period after oral dose of 0.1 mg//kg; type: ADME, organism-based; conditions: in vivo; in short: as §2
[23] = Half-life period of compound after intravenous dose of 0.3 mg/kg; type: ADME, organism-based; set-up: dose 0.3 mg/kg, route intravenous; conditions: in vivo; in short: as §1
[24] = Volume of distribution of the terminal phase (= CLp+ plasma elimination rate constant) after intravenous dose of 3 mg/kg; type: ADME, organism-based; set-up: dose 3 mg/kg, route intravenous; conditions: read-out: Vbeta; in short: as §4
Rattus norvegicus [25] = assay: % decrease in blood pressure after 4 hours in male rats at a dose of 0.03 mg/kg by using Renal artery hypertensive model; type: functional; in short: as §5
[26] = Plasma clearance after intravenous dose of 3 mg/kg; type: ADME, organism-based; set-up: dose 3 mg/kg, route intravenous; conditions: read-out: Clp; in short: as §6
Rattus norvegicus [27] = assay: % decrease in blood pressure after 4 hours in male rats at a dose of 0.3 mg/kg by using Renal artery hypertensive model; type: functional; in short: as §5
[28] = Bioavailability after oral dose of 0.1 mg//kg; type: ADME, organism-based; conditions: eutheria, in vivo; in short: as §2
[29] = Tmax value after oral dose of 3 mg/kg; type: ADME, organism-based; set-up: dose 3 mg/kg, route oral; conditions: in vivo; in short: as §1
Rattus norvegicus [30] = assay: % decrease in blood pressure after 4 hours at a dose of 1 mg/kg in male rats by using Furosemide-treated spontaneous hypertensive model; type: functional; in short: as §3
[31] = Volume of distribution of the terminal phase (= CLp+ plasma elimination rate constant) after intravenous dose of 1 mg/kg; type: ADME, organism-based; set-up: dose 1 mg/kg, route intravenous; conditions: read-out: Vbeta; in short: as §4
Rattus norvegicus [32] = assay: % decrease in blood pressure after 4 hours at a dose of 0.1 mg/kg in male rats by using Furosemide-treated spontaneous hypertensive model; type: functional; in short: as §3
[33] = Plasma clearance after intravenous dose of 0.3 mg/kg; type: ADME, organism-based; set-up: dose 0.3 mg/kg, route intravenous; conditions: read-out: Clp; in short: as §6
[34] = Half-life period after oral dose of 0.3 mg/kg; type: ADME, organism-based; set-up: dose 0.3 mg/kg, route oral; conditions: in vivo; in short: as §2
[35] = Area under curve after oral dose of 1 mg/kg; type: ADME, organism-based; set-up: dose 1 mg/kg, route oral; conditions: in vivo; in short: as §2
Rattus norvegicus [36] = assay: % decrease in blood pressure after 24 hours at a dose of 0.1 mg/kg in male rats by using Furosemide-treated spontaneous hypertensive model; type: functional; in short: as §3
[37] = Half-life period of compound after intravenous dose of 3 mg/kg; type: ADME, organism-based; set-up: dose 3 mg/kg, route intravenous; conditions: in vivo; in short: as §1
[38] = Tmax value after oral dose of 0.3 mg/kg; type: ADME, organism-based; set-up: dose 0.3 mg/kg, route oral; conditions: in vivo; in short: as §1
[39] = Half-life period after oral dose of 3 mg/kg; type: ADME, organism-based; set-up: dose 3 mg/kg, route oral; conditions: in vivo; in short: as §2
[40] = Volume of distribution of central compartment (= dose+ plasma concentration at time zero) after intravenous dose of 3 mg/kg; type: ADME, organism-based; set-up: dose 3 mg/kg, route intravenous; conditions: read-out: VI; in short: as §4
[41] = Cmax value after oral dose of 1 mg/kg; type: ADME, organism-based; set-up: dose 1 mg/kg, route oral; conditions: in vivo; in short: as §2

Structure (SMILES): CCCN(Cc1ccc(-c2ccccc2-c2nnn[nH]2)cc1)c1ncccc1C(=O)O
- half-life [1]: 7.1 h
- bioavailability [2]: 36.3%
- bioavailability [3]: 34.9%
- Decrease in blood pressure (Rattus norvegicus [4]): 46%
- Cmax [5]: 490 ng/mL
- AUC [6]: 90.15 µg/h/mL
- Ki [7]: 0.61 nM
- Tmax [8]: 1.3 h
- AUC [9]: 8.21 µg/h/mL
- bioavailability [10]: 97.2%
- Vd [11]: 0.17 L/kg
- Decrease in blood pressure (Rattus norvegicus [12]): 22%
- Vd [13]: 0.04 L/kg
- Cmax [14]: 1350 ng/mL
- clearance [15]: 0.07 mL/min
- AUC [16]: 24.44 µg/h/mL
- half-life [17]: 6.9 h
- Tmax [18]: 0.9 h
- Decrease in blood pressure (Rattus norvegicus [19]): 40%
- Vd [20]: 0.04 L/kg
- Cmax [21]: 9600 ng/mL
- half-life [22]: ≤ 12 h
- half-life [23]: 9.5 h
- Vd [24]: 0.12 L/kg
- Decrease in blood pressure (Rattus norvegicus [25]): 10%
- clearance [26]: 0.07 mL/min
- Decrease in blood pressure (Rattus norvegicus [27]): 36%
- bioavailability [28]: 97.9%
- Tmax [29]: 0.9 h
- Decrease in blood pressure (Rattus norvegicus [30]): 32%
- Vd [31]: 0.13 L/kg
- Decrease in blood pressure (Rattus norvegicus [32]): 23%
- clearance [33]: 0.07 mL/min
- half-life [34]: > 12 h
- AUC [35]: 28.87 µg/h/mL
- Decrease in blood pressure (Rattus norvegicus [36]): 36%
- half-life [37]: 6.6 h
- Tmax [38]: 1.4 h
- half-life [39]: 5.7 h
- Vd [40]: 0.04 L/kg
- Cmax [41]: 2770 ng/mL
